Measurements from ChEMBL document CHEMBL1123327, “Ribose as the preferential target for the oxidized form of elliptinium acetate in ribonucleos(t)ides. Biological activities of the resulting adducts” (1986).

Tested on: L1210
Assay: Cytotoxicity was determined in vitro in murine leukemia L1210 Cells
Type: functional
Details: Mus musculus, read-out: ID50 (the source's name)
Method in brief: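 Growth inhibition of murine leukemia L1210 cells cultured in vitro. Cells were exposed to the adducts for 48 h and then counted. ID50 is the drug concentration that cuts cell number by 50% relative to untreated control.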

SMILES | IC50 [nM]
Cc1c2cc[n+](C)cc2c(C)c2c3c([nH]c12)C=CC(=O)[C@@]31O[C@@H]2[C@H](O1)[C@@H](COP(=O)(O)O)O[C@H]2n1cnc2c(O)nc(N)nc21 | > 1000
Cc1c2cc[n+](C)cc2c(C)c2c3c([nH]c12)C=CC(=O)[C@@]31O[C@@H]2[C@H](O1)[C@@H](CO)O[C@H]2n1ncc(=O)[nH]c1=O | > 3000
Cc1c2cc[n+](C)cc2c(C)c2c3c([nH]c12)C=CC(=O)[C@@]31O[C@@H]2[C@H](O1)[C@@H](CO)O[C@H]2n1ccc(N)nc1=O | 3000
Cc1c2cc[n+](C)cc2c(C)c2c3c([nH]c12)C=CC(=O)[C@@]31O[C@@H]2[C@H](O1)[C@@H](COP(=O)(O)O)O[C@H]2n1cnc2c(N)ncnc21 | > 800
Nc1nc2[nH]cnc2c(=S)[nH]1 [THIOGUANINE] | 70
Nc1nc(=S)c2ncn([C@@H]3O[C@H](CO)[C@@H](O)[C@H]3O)c2[nH]1 [THIOGUANOSINE] | 100
Cc1c2cc[n+](C)cc2c(C)c2c3c([nH]c12)C=CC(=O)[C@@]31O[C@@H]2[C@H](O1)[C@@H](CO)O[C@H]2n1cnc2c(N)ncnc21 | 800
Cc1c2cc[n+](C)cc2c(C)c2c3c([nH]c12)C=CC(=O)[C@@]31O[C@@H]2[C@H](O1)[C@@H](CO)O[C@H]2n1cnc2c(O)nc(N)nc21 | 800
Cc1c2cc[n+](C)cc2c(C)c2c3c([nH]c12)C=CC(=O)[C@@]31O[C@@H]2[C@H](O1)[C@@H](CO)O[C@H]2n1ccc(=O)[nH]c1=O | > 3000
O=c1cnn([C@@H]2O[C@H](CO)[C@@H](O)[C@H]2O)c(=O)[nH]1 [6-AZAURIDINE] | 570
Cc1c2cc[n+](C)cc2c(C)c2c3c([nH]c12)C=CC(=O)[C@@]31O[C@@H]2[C@H](O1)[C@@H](COP(=O)(O)O)O[C@H]2n1ccc(=O)[nH]c1=O | 1100
Cc1c2cc[n+](C)cc2c(C)c2c1[nH]c1ccc(O)cc12 [ELLIPTINIUM ACETATE] | 120
Cc1c2cc[n+](C)cc2c(C)c2c3c([nH]c12)C=CC(=O)[C@@]31O[C@@H]2[C@H](O1)[C@@H](COP(=O)(O)O)O[C@H]2n1ccc(N)nc1=O | 12800
